37 compounds from ChEMBL document CHEMBL1134645, “Discovery of small-molecule inhibitors of Bcl-2 through structure-based computer screening” (J Med Chem, 2001) can be followed below.

Experiment [1] addresses T1, Apoptosis regulator Bcl-2 (Homo sapiens, UniProt P10415). The experiment in a line: In vitro inhibition of Bak-Bh3 peptide binding to the Bcl-2 using human myeloid leukemia cell line HL-60; Inactive.
Experiment [2] has as its target T1, Apoptosis regulator Bcl-2. The experiment in a line: Inhibitory activity against Bcl-2. In short, it runs like this: (§1)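 FP competition assay with recombinant GST-fused Bcl-2 (46 kDa), final 270 nM, and a fluorescein-labelled 16-mer Bak BH3 peptide tracer, final 290 nM, in 1X PBS. Compound added with final DMSO below 1%, incubated 10 min at room temperature, and polarization read at ex 485/em 535 nm. Screening was at 100 μM. IC50 came from 6–7-point serial dilutions from 100 μM, in triplicate.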

Experiment [3] has as its target T1, Apoptosis regulator Bcl-2. The experiment in a line: In vitro inhibitory activity against Bak-Bh3 peptide binding to the Bcl-2 using human myeloid leukemia cell line HL-60. An outline of the steps: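 Fluorescence polarization competition with 46 kDa recombinant GST-fused Bcl-2 (270 nM final) and 16-mer fluorescein-labelled Bak BH3 tracer (290 nM final) in PBS, preincubated 20 min at room temperature. Compound added (DMSO <1%), read after 10 min at room temperature, ex 485/em 535 nm. IC50 from 6–7 point serial dilutions in triplicate starting at 100 μM.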

Experiment [4] addresses T1, Apoptosis regulator Bcl-2. The experiment in a line: In vitro inhibitory activity against Bak-Bh3 peptide binding to the Bcl-2. An outline of the steps: as §1
Experiment [5] addresses T1, Apoptosis regulator Bcl-2. The experiment in a line: Inhibitory activity against Bcl-2 using bromide assay. An outline of the steps: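 HL-60 cells in RPMI 1640 with 10% FBS at 37 °C and 5% CO2 were plated at 2000–4000 cells/well, with various compound concentrations added at the start. After 4 days, MTT was added for 4 h at 37 °C. Formazan was solubilized in 2-propanol and absorbance read. IC50 is for inhibition of cell growth.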

T1 sequence (P10415 whole entry, the tested form may be a part): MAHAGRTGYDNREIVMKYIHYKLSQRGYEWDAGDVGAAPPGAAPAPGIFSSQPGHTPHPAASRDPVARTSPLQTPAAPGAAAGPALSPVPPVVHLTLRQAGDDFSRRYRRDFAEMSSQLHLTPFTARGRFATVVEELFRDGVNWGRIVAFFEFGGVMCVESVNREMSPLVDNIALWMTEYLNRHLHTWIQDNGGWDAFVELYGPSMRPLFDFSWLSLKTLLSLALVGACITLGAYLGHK

With `CS1(C)=NC(=O)C2=C(N=1)c1ccccc1S2(=O)=O`, the IC50 result in experiment [1] is recorded as “Not Active”.

As for `O=C1c2ccccc2C(=O)c2c1ccc1nc3c(ccc4c(O)c5ccccc5c(O)c43)nc21`, in experiment [1], the IC50 entry is “Not Active”.

The compound `CC(C)C(C(=O)O)N1C(=O)/C(=C/c2ccc(Br)cc2)SC1=S` (stereo not drawn) registered a Ki in experiment [2] of 2.4 µM.

In the case of `O=C1c2ccccc2-c2cc(O)c3c4c(O)cc5c6c(ccc(c7ccc1c2c73)c64)C(=O)c1ccccc1-5`, the IC50 result in experiment [1] is “Not Active”.

In turn, `COc1ccc2c(c1)C(=O)C1C=C([N+]#N)C=CC1N2` (stereo not drawn) displayed an IC50 in experiment [3] of 10.4 µM.

On to `O=C1c2cc(Br)ccc2-c2ccc3c4ccc5c6c(ccc(c7ccc1c2c73)c64)C(=O)c1cc(Br)ccc1-5`, for which the IC50 in experiment [4] came to 7.7 µM.

In the case of `Cc1cc(Cl)cc(C(=O)Nc2cc(S(=O)(=O)c3ccc(Cl)cc3)ccc2Cl)c1O`, the IC50 in experiment [2] is 3.3 µM.

As for `O=C1NC(=O)c2ccc3c4ccc5c6c(ccc(c7ccc1c2c73)c64)C(=O)N(c1ccccc1)C5=O`, in experiment [1], the IC50 result is “Not Active”.

For `C[n+]1cc2c3cc4c(cc3ccc2c2ccc3c(c21)OCO3)OCO4`, the IC50 entry in experiment [1] is given as “Not Active”.

With `[O-][n+]1c2c([n+]([O-])c3c4ccccc4ccc31)-c1cccc3cccc-2c13`, the IC50 entry in experiment [1] is reported as “Not Active”.

With `CCOC(=O)C(C#N)C1c2cc(Br)ccc2OC(N)C1C(=O)OCC` (stereo not drawn), the IC50 in experiment [2] was 9 µM.

Regarding `O=c1c2ccccc2c2nc3ccc4c(=O)c5ccccc5c5nc6ccc1c2c6c3c45`, the IC50 entry in experiment [1] is on record as “Not Active”.

In the case of `Cc1cc(-c2ccccc2)[nH]c2nc3ccccc3[n+]1-2`, the IC50 entry in experiment [1] is listed as “Not Active”.

Consider `OC1C[n+]2cc3ccccn3c2-c2cccc[n+]21` (stereo not drawn), for which, in experiment [1], the IC50 result was “Not Active”.

As to `NCC(=O)c1ccc2cc(Br)c3ccccc3c2c1`, in experiment [1], the IC50 entry is given as “Not Active”.

On to `Cc1cc2c(cc1C)[n+]([O-])c(-c1nc3ccccc3s1)c(N)[n+]2[O-]`, for which the IC50 entry in experiment [1] is listed as “Not Active”.

On to `c1cc[n+]2cc3ccc4c[n+]5ccccc5cc4c3cc2c1`, for which the half-maximal inhibitory concentration (IC50) entry in experiment [1] was “Not Active”.

For `O=C1c2ccccc2-c2ccc3c4ccc5c6c(ccc(c7ccc1c2c73)c64)C(=O)c1ccccc1-5`, the IC50 entry in experiment [1] is “Not Active”.

As to `Cn1c(=O)c2nc(-[n+]3ccc(-c4ccccc4)cc3)[nH]c2n(C)c1=O`, the IC50 result in experiment [1] was “Not Active”.

Take `COc1ccc2c(c1)c[n+](C)c1c3cc(OC)c(OC)cc3ccc21`: the IC50 entry in experiment [1] is “Not Active”.

Consider `O=C1c2cc([N+](=O)[O-])ccc2-c2ccc3c4ccc5c6c(ccc(c7ccc1c2c73)c64)C(=O)c1cc([N+](=O)[O-])ccc1-5`, for which, in experiment [1], the IC50 entry was “Not Active”.

In the case of `O=c1c2ccc(S(=O)(=O)c3ccc4c(=O)n5c6ccccc6nc5c5cccc3c45)c3cccc(c32)c2nc3ccccc3n12`, the IC50 in experiment [3] was 14 µM.

Turning to `Nc1nc(N)c2c(n1)[n+]([O-])c1ccccc1[n+]2[O-]`, in experiment [1], the IC50 result is “Not Active”.

Take `c1cc[n+]2c(c1)-c1cccc[n+]1CCC2`: the IC50 result in experiment [1] is “Not Active”.

As for `COc1cc2ccc3c4cc5c(cc4c[n+](C)c3c2cc1OC)OCO5`, in experiment [1], the IC50 entry is recorded as “Not Active”.

On to `CN1COc2ccc3ccc4c(c3c2C1)CN(C)CO4`, for which the IC50 entry in experiment [1] is listed as “Not Active”.

As to `COc1ccc2c(c1)CCc1cc(OC)ccc1/[N+]([O-])=[N+]\2[O-]`, the values for the IC50 in experiment [5] and in experiment [3] were 4 µM and 10.4 µM, respectively.

In the case of `CN1C(=O)c2ccc3c4ccc5c(=O)n6c7ccccc7nc6c6ccc(c7ccc(c2c37)C1=O)c4c56`, the IC50 entry in experiment [1] is “Not Active”.

Consider `COc1cc2cc[n+]3c4ccc([N+](=O)[O-])cc4ccc3c2cc1OC.[Cl-]`, for which, in experiment [1], the IC50 entry is recorded as “Not Active”.

On to `O=C1c2ccc[n+]3c2-c2c1ccc[n+]2CC3`, for which the IC50 result in experiment [1] is recorded as “Not Active”.

As for `N=C(N)c1ccc(/N=N/c2c(O)ccc3c2[nH]c2ccccc23)cc1`, the IC50 in experiment [3] was 5.8 µM.

`Brc1cccc[n+]1-c1ccc2cc(-[n+]3ccccc3Br)ccc2c1`: the IC50 in experiment [3] turned out to be 11.7 µM.

In the case of `COc1cc2ccc3c[n+]4ccccc4cc3c2cc1OC`, the IC50 result in experiment [1] is recorded as “Not Active”.

Consider `O=C(CSc1ccccn1)c1sc2cccc[n+]2c1O`, for which the IC50 result in experiment [1] was “Not Active”.

With `O=C(CSc1nc2ccccc2s1)c1sc2sc3ccccc3[n+]2c1O`, in experiment [1], the IC50 entry is reported as “Not Active”.

Consider `CN(C)CCNCCCNc1c2ccccc2nc2cccc([N+](=O)[O-])c12`, for which the IC50 result in experiment [1] was “Not Active”.

As to `CCCC[C@H]1C(=O)O[C@H](C)[C@H](NC(=O)c2cccc(NC=O)c2O)C(=O)O[C@@H](C)[C@@H]1OC(=O)CC(C)C` [ANTIMYCIN A3], in experiment [2], the IC50 was 2 µM.

As a reminder, the IC50 is the concentration needed to halve the response being measured. By Ki is commonly meant a measure of affinity in units of concentration, obtained from inhibition or displacement. Lower therefore signals tighter binding.
